Only some compounds are listed: those with a hit (about 1.4% of all), similar ones and a draw of the others.
CAL PDZ FP-1 – inhibitors of human CAL PDZ peptide binding; inhibition, % at 20 µM; purified CAL PDZ, TMR-peptide fluorescence polarization, 1 h; AID 504414; Q9HD26; actives 0.02% (n = 330,000);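 active means highest replicate inhibition of at least 40%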;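 further: plate controls were DMSO neutral control wells for no effect and unlabeled competitor peptide control wells for full effect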
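Material – purified CerCALP PDZ construct · Detection – FP readout, S and P plane fluorescence · Measure – percent inhibition from loss of millipolarization · Controls – unlabelled peptide for full inhibition, DMSO wells as neutral · Probe or stimulus – TMR-labelled reporter peptide T*-PRC34 bound in PDZ groove · Times – 1 h at RT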
Tn7 DDE FP – disrupts Tn7 cyclic peptide binding to fibrin D-Dimer-E complex | FP displacement of FITC-Tn7 peptide from fibrin DD(E); 0% = median of compound wells per plate | inhibition, % at 8.3 µM | actives 0.13% (n = 370,000) | AID 720508;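 active means inhibition above the mean of compounds falling within the control limits plus 3 SD of them, cut at about 14% in these data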;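 further: 0% = plate median of compound wells and 100% = 10 µM Aha-Tn7 peptide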
Target sequence (P02675 whole entry, looked up): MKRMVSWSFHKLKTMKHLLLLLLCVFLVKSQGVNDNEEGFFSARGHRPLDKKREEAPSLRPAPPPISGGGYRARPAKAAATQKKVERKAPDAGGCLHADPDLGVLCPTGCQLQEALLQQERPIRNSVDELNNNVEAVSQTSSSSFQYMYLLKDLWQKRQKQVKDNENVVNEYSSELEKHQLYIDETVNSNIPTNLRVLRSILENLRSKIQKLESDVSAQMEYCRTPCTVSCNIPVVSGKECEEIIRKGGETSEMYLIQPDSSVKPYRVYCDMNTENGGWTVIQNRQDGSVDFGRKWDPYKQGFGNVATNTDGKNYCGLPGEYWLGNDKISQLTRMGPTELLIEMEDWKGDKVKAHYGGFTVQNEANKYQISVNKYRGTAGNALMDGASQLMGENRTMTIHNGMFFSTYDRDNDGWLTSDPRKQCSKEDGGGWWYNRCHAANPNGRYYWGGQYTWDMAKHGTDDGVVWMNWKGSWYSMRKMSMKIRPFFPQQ
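system = human fibrin DD(E) protein | quantity = DD(E) 2 µM final | medium = Tris/NaCl/CaCl2 buffer, pH 7.8 | also added = labelled Tn7 tracer, 0.1 µM | compound dosing = single point at 8.3 µM | timing = compound with protein 10 min, then 3 h after probe, room temperature | signal = FP measurement | benchmarks = Aha-Tn7 high control | repeats = one replicate per compound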
Arrestin-AP2 inh – human beta-arrestin and AP2 interaction inhibition | FITC-arrestin peptide / GST-AP2 beads, flow cytometry; AP2 beta2 appendage carries R879A mutation | inhibition, % at 10 µM | actives 0.31% (n = 340,000);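 active means inhibition above a set limit, near 3 SD of compounds lacking own fluorescence, cut at about 54% in these data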;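 further: plate controls were DMSO wells for no effect and 5 µM unlabelled arrestin peptide for full effect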
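system = GST-tagged AP2 beta2-adaptin appendage (R879A) on 4 µm glutathione beads | reagent = FITC-labelled arrestin peptide probe, 50 nM final | schedule = compound with beads 12 min RT, then probe 1 h RT | signal = HyperCyt-sampled flow cytometry, FL1 channel, ex 488/em 535 nm | read-out = percent response from loss of bead-bound FITC fluorescence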
Tn6 DDE FP – disrupts Tn6 cyclic peptide binding to fibrin D-Dimer-E complex; actives 0.21% (n = 370,000); Fibrin DD(E) TRITC-Tn6 fluorescence polarization displacement; inhibition, % at 8.3 µM; P02675; AID 720509;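 active means inhibition above a per-campaign cutoff: mean of compounds within control limits plus 3 SD, cut at about 15% in these data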;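 further: 0% = median of all compound wells on the plate and 100% = blocking peptide control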
CAL PDZ FP-2 – CAL PDZ (human) peptide binding inhibition | Q9HD26 | purified CAL PDZ, TMR-peptide fluorescence polarization, 1 h | inhibition, % at 24.9 µM | actives 0.92% (n = 300,000) | AID 602252;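 active means mean inhibition of at least 30% with at least half of replicates also reaching 30%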;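 further: 0% = DMSO neutral control and 100% = excess unlabeled competitor peptide PRC23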
Tn6 DDE ctr – DD(E)-Tn6 binding inhibition, counter-screen | shares compounds with Tn6 DDE FP | Fibrin DD(E), TRITC-Tn6 fluorescence polarization displacement; 0% = median of compound wells, not DMSO | inhibition, % at 8.3 µM | actives 2% (n = 680) | AID 720621;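 active means inhibition above the mean of test compounds lying between the control limits plus 3 SD of those, cut at about 14% in these data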;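 further: 0% = median of compound wells and 100% = wells with Aha-Tn7 blocking peptide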
Tn6 DDE conf – confirmation of inhibitors of Tn6 binding to human fibrin DD(E); shares compounds with Tn6 DDE FP; FP displacement of TRITC-Tn6 peptide from DD(E); 0% = per-plate median of test wells; inhibition, % at 8.3 µM; actives 10% (n = 680);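 active means inhibition above the mean of compounds lying within the control limits plus 3 SD, cut at about 16% in these data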;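 further: 100% = high control wells holding a competing inhibitor peptide at 10 µM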
An asterisk follows results filed as active; · = no result given.

SMILES	CAL PDZ FP-1	Tn7 DDE FP	Arrestin-AP2 inh	Tn6 DDE FP	CAL PDZ FP-2	Tn6 DDE ctr	Tn6 DDE conf
COc1cccc(CNC(=O)C2=C(C)C(=O)OC23CCC(C)CC3)c1 (stereo not given)	-4	6	7	19*	-1	-3	-4
C#CCN1CC(N(C)CCOC(=O)c2ccc([N+](=O)[O-])cc2)CS1(=O)=O (stereo not given)	·	-7	·	-2	·	·	·
COc1ccc(NC(=O)COc2coc(CN3CCc4ccccc4C3)cc2=O)cc1	1	-2	-17	-3	-2	·	·
COc1ccc(C2=Nn3c(nnc3-c3ccncc3)SC2)cc1OC	-2	-4	18	19*	·	-2	-6
CN(Cc1ccccc1)C(=O)OCc1cn(Cc2cc(F)cc(F)c2)nn1	·	-1	·	4	·	·	·
O=C(O)c1c2c(nc3ccccc13)/C(=C/c1ccccc1[N+](=O)[O-])CCC2	-3	-6	19	-6	-3	·	·
O=C(Nc1ccc(F)cc1)N[C@@H]1C[C@@H]2O[C@H](CO)CC[C@@H]2O[C@@H]1CCc1ccc(C2=CCCC2)cc1	·	-5	·	1	·	·	·
O=C(C(c1ccccc1)c1ccccc1)N1CCN(Cc2ccncc2)CC1	-1	8	6	2	-2	·	·
Cc1ccc(Cl)cc1NC(=O)COC(=O)Cn1cnc2c1c(=O)n(C)c(=O)n2C	1	1	16	17*	-3	10	5
O=C(c1cc2ccccc2o1)N1CCCC1	1	2	9	17*	-1	2	4
COC(=O)[C@]12C[C@H](CC(=O)NCc3ccc(C)o3)C(=O)N(CCC3=CCCCC3)C1=C[C@H](C1CCCC1)O[C@@H]2C	·	-7	·	-6	·	·	·
CCNC(=S)NNC(=O)CSc1nnc(SCc2cccc3ccccc23)s1	·	4	·	2	·	·	·
CCCNC(=O)Nc1ccsc1C(=O)OC	-2	5	7	15*	-2	4	2
COc1ccccc1CN1CC(C(=O)NCCc2ccc(C)o2)CCC1=O (stereo not given)	-3	6	37	20*	-7	8	4
CC(C)(C)NC(=O)COC(=O)CCC(=O)c1ccc(Cl)cc1	-1	7	14	2	3	·	·
COc1ccccc1-c1sc2ccccc2c1-c1ccc(OCCN2CCCCC2)cc1	0	·	-6	·	-3	·	·
Cc1cc(N/N=C/c2ccco2)c2ccccc2n1	-2	6	-7	17*	-1	1	0
COc1ccc2[nH]cc(CCNS(=O)(=O)c3ccc(NC(C)=O)cc3)c2c1	0	-5	28	-4	2	·	·
c1ccc(-c2noc(C3CCCCC3)n2)nc1	-1	5	-3	3	-10	·	·
CCn1c(CSc2n[nH]c(N)n2)nc2cc(C(=O)O)ccc21	0	9	6	29*	1	-6	22*
COC(=O)C1CN(Cc2cn(Cc3ccccc3)nn2)CCS(=O)(=O)N1Cc1ccc(F)cc1 (stereo not given)	·	3	·	7	·	·	·
O=C(Cn1cc([N+](=O)[O-])cn1)N1CCc2ccccc2C1	0	6	26	15*	4	-7	-10
Cc1[nH]c2ccccc2c1-c1csc(NC(=O)CSCC(=O)O)n1	0	4	5	7	-1	·	·
Cc1nc2ccccc2n1-c1nc(-c2ccco2)cc(C(F)(F)F)n1	-2	0	5	18*	-5	-3	-5
CCNc1ccccc1CP(=O)(c1ccccc1)c1ccccc1O (stereo not given)	·	10	·	21*	·	4	-9
SMILES	CAL PDZ FP-1	Tn7 DDE FP	Arrestin-AP2 inh	Tn6 DDE FP	CAL PDZ FP-2	Tn6 DDE ctr	Tn6 DDE conf
CN(CCc1ccccc1)C1CCCN(C(=O)Cn2cccn2)C1 (stereo not given)	0	7	-11	17*	-5	-6	-10
COC(=O)[C@H](C(C)C)N(Cc1cn(CC2CCCCC2)nn1)S(=O)(=O)c1ccc(F)cc1Br	·	-3	·	-12	·	·	·
COc1cccc(C(=O)NCc2ccc3c(c2)cc(C)n3C)c1	1	1	-5	22*	·	-3	-6
C=C(C)C1CC=C(C)/C(=N/NC(=O)c2ccc(NC(=O)CC)cc2)C1 (stereo not given)	-2	6	-1	-1	·	·	·
Cn1c(=O)c(=O)n(C)c2cc(S(=O)(=O)N3CCN(Cc4ccc5c(c4)OCO5)CC3)ccc21	·	3	·	-6	·	·	·
CC(=O)O[C@H]1[C@H](OC(C)=O)C[C@]2(OC(C)=O)C[C@H]1OC2=O	·	-5	·	-5	·	·	·
C=CCN=C1NC(c2ccccc2C(F)(F)F)C(C(=O)OC)=C(C)N1Cc1ccccc1C(F)(F)F (stereo not given)	·	-6	·	1	·	·	·
CC(=O)N1N=C(c2ccncc2)OC12CCCCCC2	0	6	0	16*	-19	10	7
COc1ccc(OC)c(-n2c(=S)[nH]c3c(sc(=S)n3-c3ccccc3C)c2=O)c1	-3	-2	-18	2	-5	·	·
CC/C(=C\C(=O)c1ccncc1)Nc1ccc(O)cc1	-2	4	-1	46*	-1	-2	-5
COC(=O)[C@]12C[C@H](CC(=O)NCCC(C)C)C(=O)N(Cc3ccco3)C1=C[C@H](COCc1ccccc1)O[C@@H]2C	·	1	·	2	·	·	·
C[C@@]12C(C[C@H](O)[C@@]34C[C@@H](CCC13)[C@@H](CO)C4=O)[C@](C)(C(=O)O)CC[C@@H]2O (stereo not given in full)	·	6	·	21*	·	-3	-9
O=C(O)CCCNc1cc(N2CCN(C(=O)c3ccco3)CC2)c2noc3c2c1C(=O)c1ccccc1-3	1	-1	39	32*	-11	-9	58*
Fc1ccc(CCNc2ncnc3[nH]ncc23)cc1	-1	3	8	0	·	·	·
c1ccc(Nc2ccccc2Nc2ccccn2)nc1	-2	10	7	16*	·	-3	-5
Cn1c(=O)cc2c3c(c(N4CCCCC4)ccc31)C(=O)c1ccccc1-2	·	5	10	59*	·	2	23*
CCCCC1=CC2=CC(=O)C(C)(OC(=O)CC)C(=O)C2=CO1 (stereo not given)	2	-3	-1	18*	-4	6	0
COc1cccc(NC(=O)c2cc3ccccc3cc2OC)c1	-2	-2	4	15*	8	6	-3
CC(C)C[C@@H]1COc2cc(Br)ccc2S(=O)(=O)N1Cc1cn(CC2CCCCC2)nn1	·	6	·	-6	·	·	·
N#C/C(=C/C1=C(N2CCOCC2)C(=C/c2ccc(Cl)cc2Cl)/CC1)C(=O)Nc1ccccc1F	0	4	6	156*	-6	0	11
Cc1ccccc1CN1CCCCC(NC(=O)c2c(F)cccc2F)C1=O (stereo not given)	·	5	·	5	·	·	·
O=C(Nc1cccc(-c2nc3ccccc3[nH]2)c1)c1cccc(NC(=O)c2ccco2)c1	-4	9	2	86*	·	6	30*

Compound activity (PubChem BioAssay)
